Assay results as given in ChEMBL document CHEMBL1148598, “Rational design and enantioselective synthesis of (1R,4S,5R,6S)-3-azabicyclo[3.3.0]octane-4,6-dicarboxylic acid - a novel inhibitor at human glutamate transporter subtypes 1, 2, and 3” (J Med Chem, 2006).

Assays:
[1] = target: Excitatory amino acid transporter 1 (Homo sapiens, UniProt P43003); assay: Activity against human EAAT1 transfected in HEK293 cells; format: cell-based
Method in brief: (§1)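 HEK293 lines stably expressing the human transporter were grown on poly-D-lysine plates in DMEM with 10% dialyzed FBS, pen/strep and 1 mg/mL G-418. After 16-24 h, cells were put in Krebs buffer (pH 7.4) containing inhibitor and loaded with FMP dye for 30 min at 37 °C. Plates were read at 30 °C (ex 530/em 560 nm) up to 1 min after adding 30 µM Glu. Runs were in triplicate, ≥3 times. IC50 was converted to Ki by Cheng-Prusoff.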

[2] = target: Excitatory amino acid transporter 2 (Homo sapiens, UniProt P43004); assay: Activity against human EAAT2 transfected in HEK293 cells; format: cell-based; method in brief: as §1
Chain of Excitatory amino acid transporter 2 (P43004 whole entry): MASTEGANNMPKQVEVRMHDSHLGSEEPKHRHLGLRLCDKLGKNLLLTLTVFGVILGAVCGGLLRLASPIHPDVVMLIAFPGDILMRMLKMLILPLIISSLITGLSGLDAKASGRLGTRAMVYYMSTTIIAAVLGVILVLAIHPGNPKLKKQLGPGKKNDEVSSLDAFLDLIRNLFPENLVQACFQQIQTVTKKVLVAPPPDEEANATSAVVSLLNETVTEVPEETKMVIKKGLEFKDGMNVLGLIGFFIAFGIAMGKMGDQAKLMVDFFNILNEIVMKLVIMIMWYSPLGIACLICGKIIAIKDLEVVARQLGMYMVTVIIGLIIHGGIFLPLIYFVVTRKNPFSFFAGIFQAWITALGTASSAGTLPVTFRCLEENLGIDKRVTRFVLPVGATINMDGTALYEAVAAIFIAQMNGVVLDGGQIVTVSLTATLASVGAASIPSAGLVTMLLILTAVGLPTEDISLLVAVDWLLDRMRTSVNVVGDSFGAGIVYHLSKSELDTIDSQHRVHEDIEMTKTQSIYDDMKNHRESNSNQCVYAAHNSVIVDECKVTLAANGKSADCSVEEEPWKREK

[3] = target: T1, Excitatory amino acid transporter 3 (Homo sapiens, UniProt P43005); assay: Activity against human EAAT3 transfected in HEK293 cells; format: cell-based; method in brief: as §1
T1 sequence (P43005 whole entry): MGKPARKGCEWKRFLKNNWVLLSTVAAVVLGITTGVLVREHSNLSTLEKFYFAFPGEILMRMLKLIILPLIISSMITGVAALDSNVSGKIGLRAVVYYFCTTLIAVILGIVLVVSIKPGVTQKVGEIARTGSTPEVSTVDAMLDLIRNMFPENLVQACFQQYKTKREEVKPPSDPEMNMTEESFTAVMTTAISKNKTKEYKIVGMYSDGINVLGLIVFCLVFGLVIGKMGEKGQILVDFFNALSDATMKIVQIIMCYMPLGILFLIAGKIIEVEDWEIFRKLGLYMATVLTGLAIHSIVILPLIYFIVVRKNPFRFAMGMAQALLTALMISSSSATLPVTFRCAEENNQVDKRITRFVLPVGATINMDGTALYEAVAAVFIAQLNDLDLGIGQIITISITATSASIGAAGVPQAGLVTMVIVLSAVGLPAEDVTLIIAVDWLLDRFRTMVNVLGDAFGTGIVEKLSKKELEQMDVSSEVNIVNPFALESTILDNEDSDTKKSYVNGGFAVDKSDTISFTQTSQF

[4] = target: Glutamate receptor ionotropic, AMPA (Rattus norvegicus, UniProt P19490+P19491+P19492+P19493); assay: Displacement of [3H]AMPA from AMPA receptor in rat brain; format: tissue-based
Method in brief: (§2)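 Radioligand binding used rat brain membranes prepared by the Ransom and Stec method. Ligands were 5 nM [³H]AMPA for AMPA sites, 5 nM [³H]KAIN for kainate sites and 2 nM [³H]CGP 39653 for NMDA sites, and the value is reported as IC50.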

[5] = target: Metabotropic glutamate receptor 1 (Homo sapiens, UniProt Q13255); assay: Activity against mGluR1
Chain of Metabotropic glutamate receptor 1 (Q13255 whole entry): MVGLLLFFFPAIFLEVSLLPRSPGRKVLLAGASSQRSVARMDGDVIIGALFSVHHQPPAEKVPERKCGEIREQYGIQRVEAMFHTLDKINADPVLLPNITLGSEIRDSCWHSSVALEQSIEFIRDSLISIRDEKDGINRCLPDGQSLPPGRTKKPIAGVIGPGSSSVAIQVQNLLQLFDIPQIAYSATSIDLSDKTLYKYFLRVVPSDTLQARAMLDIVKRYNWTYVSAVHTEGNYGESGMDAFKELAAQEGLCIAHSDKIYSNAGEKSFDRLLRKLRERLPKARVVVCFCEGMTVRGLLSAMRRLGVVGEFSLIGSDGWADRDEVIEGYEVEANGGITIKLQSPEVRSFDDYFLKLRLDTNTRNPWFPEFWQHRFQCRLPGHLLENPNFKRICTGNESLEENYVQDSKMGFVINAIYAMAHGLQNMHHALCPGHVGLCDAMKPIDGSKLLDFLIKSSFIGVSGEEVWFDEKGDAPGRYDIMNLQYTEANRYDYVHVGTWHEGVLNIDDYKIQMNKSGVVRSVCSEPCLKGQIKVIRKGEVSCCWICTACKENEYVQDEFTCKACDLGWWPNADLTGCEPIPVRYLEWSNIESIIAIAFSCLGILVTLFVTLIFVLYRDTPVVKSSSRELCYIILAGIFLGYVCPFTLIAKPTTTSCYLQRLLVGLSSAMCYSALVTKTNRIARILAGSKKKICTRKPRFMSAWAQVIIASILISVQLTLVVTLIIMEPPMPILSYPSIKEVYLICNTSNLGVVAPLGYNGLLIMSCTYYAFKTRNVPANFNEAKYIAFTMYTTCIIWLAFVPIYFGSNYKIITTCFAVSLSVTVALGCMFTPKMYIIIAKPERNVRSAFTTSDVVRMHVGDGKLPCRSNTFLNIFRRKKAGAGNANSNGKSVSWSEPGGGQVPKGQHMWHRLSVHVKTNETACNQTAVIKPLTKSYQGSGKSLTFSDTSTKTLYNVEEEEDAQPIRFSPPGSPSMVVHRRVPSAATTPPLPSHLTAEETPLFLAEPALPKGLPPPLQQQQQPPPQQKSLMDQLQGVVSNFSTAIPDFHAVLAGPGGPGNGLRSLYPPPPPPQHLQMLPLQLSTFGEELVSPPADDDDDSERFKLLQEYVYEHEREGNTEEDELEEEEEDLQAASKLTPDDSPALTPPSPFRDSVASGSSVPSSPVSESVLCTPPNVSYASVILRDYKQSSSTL

[6] = target: Glutamate NMDA receptor; assay: Displacement of [3H]CGP-39653 from NMDA preferring iGlu receptor in rat brain; format: tissue-based
[7] = target: Metabotropic glutamate receptor 2 (Homo sapiens, UniProt Q14416); assay: Activity against mGluR2
Chain of Metabotropic glutamate receptor 2 (Q14416 whole entry): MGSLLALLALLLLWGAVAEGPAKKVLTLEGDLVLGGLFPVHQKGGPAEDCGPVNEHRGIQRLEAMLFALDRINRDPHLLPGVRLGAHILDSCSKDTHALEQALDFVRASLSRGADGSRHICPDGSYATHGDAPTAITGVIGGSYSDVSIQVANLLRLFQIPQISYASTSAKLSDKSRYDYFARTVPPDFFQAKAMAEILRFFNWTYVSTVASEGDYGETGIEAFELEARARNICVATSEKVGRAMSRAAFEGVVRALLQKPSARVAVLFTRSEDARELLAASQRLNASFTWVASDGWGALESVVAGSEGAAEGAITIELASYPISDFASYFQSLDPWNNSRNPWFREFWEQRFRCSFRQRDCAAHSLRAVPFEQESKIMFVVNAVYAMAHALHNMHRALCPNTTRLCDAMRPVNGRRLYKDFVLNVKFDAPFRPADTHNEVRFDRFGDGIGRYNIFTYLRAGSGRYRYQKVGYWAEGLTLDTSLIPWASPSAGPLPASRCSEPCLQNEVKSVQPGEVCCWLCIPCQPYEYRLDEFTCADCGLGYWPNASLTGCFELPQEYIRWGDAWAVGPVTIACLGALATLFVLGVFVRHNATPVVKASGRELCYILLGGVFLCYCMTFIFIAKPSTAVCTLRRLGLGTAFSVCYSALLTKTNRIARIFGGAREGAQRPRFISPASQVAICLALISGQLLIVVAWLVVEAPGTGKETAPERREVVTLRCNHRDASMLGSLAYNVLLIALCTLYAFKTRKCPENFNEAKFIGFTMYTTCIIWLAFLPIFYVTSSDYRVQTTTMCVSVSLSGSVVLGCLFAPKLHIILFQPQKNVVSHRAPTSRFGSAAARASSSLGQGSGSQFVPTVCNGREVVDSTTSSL

[8] = target: Glutamate receptor ionotropic, kainate; assay: Displacement of [3H]KAIN from kainate receptor in rat brain; format: tissue-based; method in brief: as §2

Chain of Excitatory amino acid transporter 1 (P43003 whole entry): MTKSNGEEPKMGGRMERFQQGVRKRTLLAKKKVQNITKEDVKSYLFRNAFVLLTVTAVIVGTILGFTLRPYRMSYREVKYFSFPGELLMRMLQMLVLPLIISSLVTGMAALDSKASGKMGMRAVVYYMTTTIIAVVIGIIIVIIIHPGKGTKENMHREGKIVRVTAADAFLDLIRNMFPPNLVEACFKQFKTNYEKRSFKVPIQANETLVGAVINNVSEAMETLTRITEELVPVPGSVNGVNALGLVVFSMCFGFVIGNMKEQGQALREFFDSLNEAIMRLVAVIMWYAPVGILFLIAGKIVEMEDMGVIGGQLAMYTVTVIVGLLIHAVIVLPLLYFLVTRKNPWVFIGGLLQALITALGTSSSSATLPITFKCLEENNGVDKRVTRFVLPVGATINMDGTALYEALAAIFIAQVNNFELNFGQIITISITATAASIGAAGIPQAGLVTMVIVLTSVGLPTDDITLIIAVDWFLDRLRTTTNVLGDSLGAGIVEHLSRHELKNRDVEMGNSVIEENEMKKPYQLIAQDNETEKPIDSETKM

| SMILES | Ki [1] [µM] | Ki [2] [µM] | Ki [3] [µM] | IC50 [4] [µM] | EC50 [5] [µM] | Ki [6] [µM] | EC50 [7] [µM] | IC50 [8] [µM] |
| --- | --- | --- | --- | --- | --- | --- | --- | --- |
| O=C(O)[C@H]1CC2CC1[C@@H](C(=O)O)N2 (stereo partly specified) | > 400 | > 400 | > 400 |  |  |  |  |  |
| O=C(O)[C@H]1CC[C@H]2CN[C@H](C(=O)O)[C@H]21 | 127 | 52 | 46 | > 100 | > 1000 | 2.9 | 1000 | 14 |
